Source: PubChem (Broad Institute)
Xi reactivation: X-chromosome reactivation activator; 360,000 tested, 0.055% active; activation, % at 7.58 µM; XiGFP mouse fibroblasts, % GFP-positive cells imaging, 3 d; cells co-treated with 5-aza-dC sensitizer; scaled so ellipticine positive control = 100%; AID 743238;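 active = mean normalized replicate activation at least 10% and every replicate at or above 10%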;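 note: 0% = median of on-plate neutral control wells and 100% = ellipticine 6 µM median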
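Schedule: 3 d treatment, 15 min room-temperature fixation; system: 68-5-11 XiGFP fibroblast line; buffer or medium: DMEM plus 5-aza-dC sensitizer; control set: ellipticine 6 µM positive control; compound: one concentration, pinned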
E-sel inducer: E-selectin induction on HUVECs. P16581. HUVEC E-selectin immunofluorescence imaging; normalized: neutral wells 0, TNF-alpha wells 100. activation, % at 7.58 µM. 260,000 tested, 0.37% active. AID 686992;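 active = mean E-selectin-positive cell signal at least 10% of the positive control, reached in at least 60% of replicates, without over 20% cell loss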
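assay system = HUVEC, human umbilical vein endothelial cells | input = 3,000 HUVEC seeded per well | medium = EGM-2 growth medium on 0.1% gelatin-coated wells | dosing = one compound dose added by pin transfer | signal = immunofluorescence imaging | read-out basis = % PE-positive cells | control set = TNF-alpha, DMSO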
* marks the source's active call; other numbers are inactive results; nt = not tested or not shown. The sample as a whole holds a higher share of hits than the screen did.

SMILES	Xi reactivation	E-sel inducer
COc1ccccc1NC(=S)N1CCCC1	0	nt
O=C(/C=C/c1ccccn1)c1cc(Br)ccc1O	0	0
C[C@H]1CN([C@@H](C)CO)C(=O)c2cc(Br)cnc2O[C@@H]1CN(C)C(=O)CN(C)C	0	1
C[C@H]1CN([C@@H](C)CO)C(=O)c2cc(-c3cccc(F)c3)cnc2O[C@H]1CN(C)C(=O)C1CC1	-1	1
CC(=NNS(=O)(=O)c1cccc([N+](=O)[O-])c1)c1ccc(-n2ccnc2)cc1	0	0
C[C@@H]1CN([C@@H](C)CO)C(=O)c2cccc(NC(=O)c3cnccn3)c2O[C@@H]1CN(C)Cc1ccc(Oc2ccccc2)cc1	0	0
O=C(CSc1nc(=O)n2ccccc2n1)N1CCCc2ccccc21	0	32*
C[C@@H]1CN([C@@H](C)CO)C(=O)c2cc(NC(=O)NC3CCCCC3)ccc2O[C@@H]1CN(C)S(=O)(=O)c1ccc(Cl)cc1	0	27*
CN(C)C(=O)[C@@H]1N[C@@H]2c3ccc(-c4ccc(F)cc4)c(=O)n3C[C@@H]2[C@H]1CO	0	0
c1ccc(Cn2c[n+](Cc3ccccc3)cn2)cc1	0	43*
COc1ccccc1CCC(=O)N1CCC(n2nccc2NC(=O)CC(C)C)CC1	0	0
CCCC(=O)N1CC2(CN[C@H](CO)c3c2c2ccc(OC)cc2n3C)C1	0	0
O=C(C1CCC1)N1CC[C@@H]2[C@@H](CO)Nc3ccc(C#Cc4cccc(F)c4)cc3[C@@H]21	0	7
C[C@@H]1CN([C@@H](C)CO)C(=O)Cc2cc(NC(=O)c3ccncc3)ccc2O[C@@H]1CN(C)S(=O)(=O)c1cn(C)cn1	0	321*
CC(=O)N1CCN=C1SCc1ccc(Br)cc1	1	nt
CC(=O)Nc1ccc2c(c1)CC(=O)N(C)C[C@@H](C)[C@H](CN(C)C(=O)NC(C)C)O2	0	nt
COc1ccc(C(=O)N2C[C@H]3[C@@H](c4ccccc42)[C@@H](CO)N3Cc2ccc(Cl)cc2)cc1	0	0
C[C@@H]1CN([C@H](C)CO)C(=O)Cc2cc(NC(=O)c3ccncc3)ccc2O[C@H]1CN(C)S(C)(=O)=O	0	447*
CCCN(C)C[C@H]1OCCCC[C@@H](C)Oc2ccc(NC(=O)NC(C)C)cc2C(=O)N([C@@H](C)CO)C[C@H]1C	0	nt
C[C@@H]1CN([C@H](C)CO)C(=O)c2cccc(NC(=O)C3CCOCC3)c2O[C@@H]1CN(C)Cc1ccc(Oc2ccccc2)cc1	0	380*
C[C@H](CO)N1C[C@H](C)[C@@H](CN(C)S(=O)(=O)c2cn(C)cn2)Oc2ccc(NC(=O)c3ccncc3)cc2CC1=O	0	11
